Compounds with a hit are over-represented: about 1.8% of the library has one in this group of screens.
Scp-1 inhibitor – blocks human Scp-1 phosphatase activity | Q9GZU7 | Recombinant Scp1, phosphopeptide, malachite green phosphate absorbance | inhibition, % at 20 µM | 0.88% of 340,000 active | AID 493091;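 active means inhibition above about 50% at 20 µM, limit read from the data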;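 further: plate controls were DMSO wells with enzyme for no effect and wells lacking enzyme for full effect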
Target sequence (Q9GZU7 76-261 limits assumed): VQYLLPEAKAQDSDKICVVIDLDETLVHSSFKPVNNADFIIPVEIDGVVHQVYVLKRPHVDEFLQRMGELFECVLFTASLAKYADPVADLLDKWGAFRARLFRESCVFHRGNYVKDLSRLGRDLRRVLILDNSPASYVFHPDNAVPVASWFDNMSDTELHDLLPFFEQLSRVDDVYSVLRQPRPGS
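assay system = SCP-1 phosphatase catalytic domain, residues 76-261 | buffer or medium = 50 mM Tris acetate pH 5.5, 0.005% Tween-20, 10 mM MgCl2 | incubation = enzyme reaction 45 min at room temperature, colour 5 min, stabilisation 30 min | signal = Phosphate-binding colour reagent, absorbance read at 630 nm | measure = % inhibition at 20 µM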
LMPTP block – LMPTP (human) inhibition; inhibition, % at 20 µM; recombinant LMPTP-A, OMFP fluorogenic substrate, fluorescence intensity; 0.22% of 360,000 active; P24666; AID 651560;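 active means compounds that cut the enzyme signal by at least half of the control window in the single-dose screen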;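 further: plate controls were DMSO wells with enzyme plus substrate for no effect and substrate without enzyme for full effect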
Target sequence (P24666 whole entry, looked up): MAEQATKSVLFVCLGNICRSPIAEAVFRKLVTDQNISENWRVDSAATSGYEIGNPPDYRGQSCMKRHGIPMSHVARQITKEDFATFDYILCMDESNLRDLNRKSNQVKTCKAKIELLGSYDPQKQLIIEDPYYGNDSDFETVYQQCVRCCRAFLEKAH
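Test system: LMPTP-A, protein tyrosine phosphatase of low molecular weight; Input: 0.625 nM enzyme; Incubation: 50 min dark incubation at room temperature; Signal: endpoint fluorescence intensity from OMFP dephosphorylation; Read-out basis: % inhibition versus control wells.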
STEP block – inhibitors of human striatal-enriched phosphatase STEP; P54829; recombinant STEP, OMFP fluorogenic substrate, fluorescence; inhibition, % at 20 µM; 0.25% of 360,000 active; AID 588621;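 active means inhibition at 20 µM, scaled per plate between control wells, above about 37%, limit read from the data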;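 further: 0% = DMSO with enzyme and substrate and 100% = substrate only without enzyme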
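Material: STEP (striatal-enriched tyrosine phosphatase) enzyme, cell-free; Compound dosing: 20 µM single dose in 1% DMSO; Technique: fluorescence read at 480 nm ex / 540 nm em; Times: reaction 20 min, ambient temperature; Medium: 50 mM Bis-Tris pH 6.0 with 2.5 mM DTT and 0.005% Tween 20; Also added: OMFP at 25 µM.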
DNMT1 block – DNMT1 (human) enzyme inhibition | AID 588458 | inhibition (reported as % activation of signal), % at 10 µM | P26358 | DNMT1 molecular beacon, Hinp1I cleavage, fluorescence | 0.83% of 360,000 active; in the data active means inhibition above about 50%
SUMO1 PPI mod – SUMO1-SIM interaction modulation; 0.33% of 360,000 active; AID 602429; SUMO1 binding to a labelled peptide, TR-FRET, 1 h; inhibition, % at 20 µM; P63165; in the data active means inhibition above about 37%
Target sequence (P63165 whole entry, looked up): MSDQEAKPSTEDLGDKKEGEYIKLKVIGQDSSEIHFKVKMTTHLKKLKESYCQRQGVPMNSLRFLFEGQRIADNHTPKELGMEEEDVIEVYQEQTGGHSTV
Scp1 confirm – Scp-1 (human) inhibition, single-dose confirmed | shares compounds with Scp-1 inhibitor | recombinant SCP-1 catalytic domain, phosphate release, malachite green absorbance | inhibition, % at 20 µM | 61% of 2,500 active | AID 540281;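 further: plate controls were DMSO with enzyme for no effect and buffer wells lacking enzyme for full effect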
Scp-1 MG ctr – interferes with malachite green readout, flagging false Scp-1 hits; shares compounds with Scp-1 inhibitor; Colorimetric interference counterscreen, malachite green absorbance 630 nm; apparent inhibition (interference), % at 20 µM; 2,500 tested, under 10 active;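 further: compounds added after enzyme reaction finished so only phosphate colour detection is probed; plate controls were DMSO wells with completed Scp-1 reaction for no effect and substrate wells lacking enzyme for full effect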
Scp-1 Tm shift – Scp-1 (human) binding by thermal shift | shares compounds with Scp-1 inhibitor | Recombinant SCP1, Sypro Orange thermal shift Tm | thermal shift relative to vanadate control, % at 40 µM | 25% of 1,500 active;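 active means substances whose mean melting-temperature shift, as a percentage of the reference inhibitor's shift, reaches about 5.3%, limit read from the data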;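 further: 0% = Tm of DMSO wells and 100% = Tm with sodium orthovanadate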
* marks the source's active call; other numbers are inactive results; / = no result shown.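 How the source made its calls, unless noted: active means inhibition of at least 30% at 20 µM; inactive means the rest.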

SMILES	Scp-1 inhibitor	LMPTP block	STEP block	DNMT1 block	SUMO1 PPI mod	Scp1 confirm	Scp-1 MG ctr	Scp-1 Tm shift
CC(C)C[C@H]1CN([C@@H](CC(C)C)CN2CCC[C@H]2CN2C(=O)C(=O)NC[C@@H]2Cc2ccc(O)cc2)C(=O)C(=O)N1CC1CCCCCC1	/	-0.6	/	/	0.4	/	/	/
CC1(C(=O)NS(=O)(=O)C2CC2)CCCN(C(=O)c2cccs2)C1 (configuration not stated)	/	0.3	-1.8	0.3	-0.5	/	/	/
CCOC(=O)c1sc(NC(=O)C2C3C=CC(C3)C2C(=O)O)nc1C (configuration not stated)	53.7*	-1.2	21.6	23.9	-1.6	42.1*	-11.2	-1.3
O=C(Cn1cc(COc2ccc(Br)cc2)nn1)c1ccc(O)cc1	0.8	0.7	2.1	-3.2	-2.8	/	/	/
Cc1cc(/C=C2\SC(=O)N(CC(=O)Nc3ccccc3F)C2=O)c(C)n1C	4.8	0.1	3.2	0.9	4.3	/	/	/
COc1ccc2[nH]cc(C(O)CN3CCC(C(N)=O)CC3)c2c1 (configuration not stated)	71.2*	1.3	-0.5	-3.3	-1.9	2.4	-1.0	/
COc1ccccc1CNC(=O)c1cnccn1	55.9*	0.4	-2.3	12.8	1.6	56.9*	-11.2	-0.2
CSc1ccccc1NC(=O)c1cc2ncc(Br)cn2n1	60.0*	2.1	3.0	21.9	-4.7	50.3*	-12.8	-2.8
CC(C)c1ccc(/C=C2\SC(=O)N(CC(=O)NC3C=CS(=O)(=O)C3)C2=O)cc1 (configuration not stated)	56.6*	11.1	15.5	37.0	-9.2	53.5*	-6.8	-4.5
O=C(N/N=C/c1ccc2c(c1)OCO2)c1ccc(COCC(F)(F)C(F)F)cc1	72.1*	24.8	9.0	7.1	5.6	77.0*	-10.9	-11.9
C=CCOCCN1C(=O)C2C3C=CC(C2C1=O)C1C2C(=O)N(CCOCC=C)C(=O)C2C31 (configuration not stated)	60.8*	2.4	0.1	27.2	-0.6	71.8*	-9.6	-20.0
Clc1ccc(Nc2ncnc3c2cnn3-c2ccccc2)cc1	-4.5	3.0	-0.5	-7.3	3.1	/	/	/
O=S(=O)(NCc1ccccc1)c1ccc(Cl)cc1	-16.6	-0.5	-2.3	2.1	2.6	/	/	/
O=C(COc1ccc([N+](=O)[O-])cc1)Nc1ccc(C(=O)Nc2ccccc2C(=O)O)cc1	64.6*	-0.2	4.1	-1.2	15.0	77.0*	-3.2	7.5*
CCC(=O)Nc1nc2c(OC)ccc(OC)c2s1	-4.8	1.1	0.8	-0.9	2.9	/	/	/
C#Cc1ccc([C@@H]2C=C(C(=O)NCc3ccccc3)O[C@H](OCC)[C@H]2CCCO)cc1	-4.9	0.3	-4.9	-11.8	7.0	/	/	/
O=c1oc2c(-c3ccc([N+](=O)[O-])cc3)cc(O)cc2s1	102.9*	46.5	20.2	10.7	66.6*	65.7*	-23.2	10.4*
CCOc1ccc(NC(=O)c2ccc(NC(=O)c3ccc(NC(N)=O)cc3)cc2)cc1	58.8*	35.2	9.1	55.9*	30.1	35.1*	-12.9	8.0*
C=CCn1c(SCC(=O)NCC2CCCO2)nc2scc(-c3ccccc3)c2c1=O (configuration not stated)	-8.3	0.1	1.3	0.7	4.2	/	/	/
COc1cc(NC(=O)COc2ccc(-n3cnnn3)cc2)c(OC)cc1Cl	38.4	7.3	-1.9	6.7	8.7	/	/	/
Cc1ccc(C(=O)O)cc1NC(=O)c1ccc2c(c1)C(=O)N(c1ccc([N+](=O)[O-])cc1)C2=O	67.5*	7.0	15.2	1.6	-20.4	62.3*	-3.8	4.4
COc1ccc(S(=O)(=O)CCC(=O)Nc2c(C)n(C)n(-c3ccccc3)c2=O)cc1	54.7*	-0.7	-1.1	2.9	2.0	-14.7	-17.2	/
Cc1csc(NC(C)c2nc3cc(Cl)c(Cl)cc3n2CCCO)n1 (configuration not stated)	-5.8	1.4	1.4	-2.3	1.8	/	/	/
CN(C)c1ccc(C=C2SC(=S)NC2=O)cc1	-15.3	-6.0	-13.0	0.5	-50.3	/	/	/
CCOC(=O)c1c(NC(=O)COC(=O)c2ccc(NC(=O)CC#N)cc2)sc(C(=O)NC)c1C	57.6*	40.2	1.4	-9.7	57.2*	61.6*	-13.4	-2.1
